Test [1] addresses T1, Adenosine receptor A1 (Rattus norvegicus) (UniProt P25099).
T1 sequence (whole entry): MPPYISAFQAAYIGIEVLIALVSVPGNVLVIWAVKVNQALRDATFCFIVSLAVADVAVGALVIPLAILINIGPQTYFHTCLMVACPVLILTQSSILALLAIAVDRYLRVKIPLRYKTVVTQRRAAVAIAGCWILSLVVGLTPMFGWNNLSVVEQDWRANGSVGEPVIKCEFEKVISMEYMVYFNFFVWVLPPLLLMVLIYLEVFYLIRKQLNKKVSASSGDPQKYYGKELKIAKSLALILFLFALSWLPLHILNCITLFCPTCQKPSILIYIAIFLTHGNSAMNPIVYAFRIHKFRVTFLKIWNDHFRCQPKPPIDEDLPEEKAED
As to the kind of experiment: Displacement of [3H]PIA from Adenosine A1 receptor in rat brain membranes. Type of test: cell membranes. In a few lines:
(§1)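 Rat cortical membranes were pretreated with adenosine deaminase (3 units/mL) for 30 min at 30 °C during preparation. The enzyme was also present during incubation with [3H]-(R)-PIA. Ki values were derived from displacement of specific binding.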
A general note: In a radioligand displacement assay an active substance lowers the binding of a labelled ligand.

The target of test [2] is T2, Adenosine receptor A3 (Homo sapiens) (UniProt P0DMS8).
T2 sequence (whole entry): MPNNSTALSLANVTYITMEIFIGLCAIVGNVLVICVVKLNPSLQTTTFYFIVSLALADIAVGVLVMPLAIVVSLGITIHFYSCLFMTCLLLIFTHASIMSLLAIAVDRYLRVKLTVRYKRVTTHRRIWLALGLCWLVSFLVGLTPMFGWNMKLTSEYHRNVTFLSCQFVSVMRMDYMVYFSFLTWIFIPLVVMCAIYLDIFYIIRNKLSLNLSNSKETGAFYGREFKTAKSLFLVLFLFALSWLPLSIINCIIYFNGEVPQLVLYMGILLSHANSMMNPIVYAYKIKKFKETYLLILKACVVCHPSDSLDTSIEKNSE
Briefly: Displacement of specific [125I]AB-MECA binding from human Adenosine A3 receptor expressed in HEK293 cells. Type of test: cell-based. The arrangement: concentration or dose not given beside the values. In a few lines: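 Membranes came from HEK-293 cells stably expressing human A3. Binding used Mg2+-free 50 mM Tris with 1 mM EDTA, pH 8.0, and 0.3 nM final [125I]AB-MECA. Compounds came from DMSO stock, ≤1% final. Duplicates ran 1 h at 37 or 25 °C, then filtration and γ-counting. Nonspecific binding was set with 100 μM (R)-PIA.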

The target of test [3] is Adenosine receptor A2a (Rattus norvegicus) (UniProt P30543). As to the kind of experiment: Displacement of [3H]-CGS- 21680 from Adenosine A2A receptor in rat striatal membranes at 10e-4 M. Type of test: cell membranes. The conditions noted are these: Membrane. In a few lines: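 Rat striatal membranes were prepared with adenosine deaminase (3 units/mL), including a 30 min step at 30 °C. The enzyme was kept during the [3H]CGS 21680 incubation.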

In a further test the target is T3, Adenosine receptor A1 (Rattus norvegicus, UniProt P25099).
T3 sequence (P25099 whole entry): T1 sequence (whole entry)
As to the kind of experiment: Displacement of specific [3H]PIA binding from adenosine A1 receptor in rat brain membranes. Type of test: cell membranes. In a few lines: as §1

The next test has as its target T4, Adenosine receptor A3 (Homo sapiens, UniProt P0DMS8).
T4 sequence (P0DMS8 whole entry): T2 sequence (whole entry)
Briefly: Displacement of [125I]AB-MECA binding to human Adenosine A3 receptor expressed in HEK293 cells. Type of test: cell-based. In a few lines: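 Membranes came from HEK-293 cells stably expressing human A3. Compounds came from DMSO stock, ≤1% final. Duplicates ran 1 h at 37 or 25 °C, then filtration and γ-counting. Nonspecific binding was set with 100 μM (R)-PIA.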

The target of another test is Adenosine receptor A2a (Rattus norvegicus, UniProt P30543). Briefly: Affinity at Adenosine A2A receptor in rat striatal membranes by [3H]- CGS 21680 displacement. Format: cell membranes, Striatum, Membrane. In a few lines: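 Rat striatal membranes were prepared with adenosine deaminase (3 units/mL), including a 30 min step at 30 °C.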
Adenosine receptor A2a, sequence (P30543 whole entry): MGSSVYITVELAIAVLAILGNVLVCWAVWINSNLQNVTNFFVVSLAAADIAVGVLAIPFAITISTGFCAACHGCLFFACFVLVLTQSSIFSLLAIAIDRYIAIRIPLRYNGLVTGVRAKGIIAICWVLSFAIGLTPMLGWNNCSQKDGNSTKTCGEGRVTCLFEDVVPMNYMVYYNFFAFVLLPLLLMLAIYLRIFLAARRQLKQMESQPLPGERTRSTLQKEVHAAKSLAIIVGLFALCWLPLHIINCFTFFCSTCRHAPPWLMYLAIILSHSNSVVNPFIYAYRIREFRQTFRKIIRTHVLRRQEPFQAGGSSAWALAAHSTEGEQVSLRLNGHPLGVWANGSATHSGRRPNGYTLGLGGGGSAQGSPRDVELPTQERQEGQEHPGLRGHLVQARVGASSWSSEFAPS

Adenosine receptor A2a (Rattus norvegicus), sequence (P30543 whole entry): as above

As to `COc1cc(OC)c2c(=O)c(OC)c(-c3cc(OC)c(OC)c(OC)c3)oc2c1`, the Displacement in test [1] was < 10%.

Regarding `COc1c(O)cc2oc(-c3ccc(O)cc3)cc(=O)c2c1O`, in test [2], the Displacement came to 63%.

The compound `CCn1c2c(c3cc4c(cc3c1=O)OCO4)C(=O)CCC2` registered a Displacement in test [2] of 19%.

For the compound `O=C1c2ccccc2-c2cc3c(cc21)OCO3`, the Displacement in test [2] came to 52%.

As for `O=c1cc(-c2ccccc2)oc2ccc3ccccc3c12`, the Displacement in test [3] was < 10%; in test [2], 12%.

As for `COc1ccc(-c2cc(=O)c3ccc(O)cc3o2)cc1OC`, in test [2], the Displacement was 32%.

As to `O=c1c(-c2ccc(O)cc2)coc2cc(O)cc(O)c12`, the Displacement in test [2] amounted to 20%.

As to `COC1C=CC23c4cc5c(cc4C[N+](C)(CC2OC(C)=O)C3C1)OCO5` (stereo not given), the Displacement in test [3] and in test [2] was < 10% each time.

In turn, `O=c1cc(-c2ccc(O)cc2)oc2cc(O)cc(O)c12` yielded a Displacement in test [2] of 63%.

In test [2], `O=c1cc(-c2ccccc2)oc2cc(O)ccc12` came in with a Displacement of 41%.

As to `O=C1c2c(O)cc(O)cc2OC(c2ccc(O)c(O)c2)C1O` (racemic), the Displacement in test [1] was < 10%.

Take `COc1cc2c3c(c1)c1cc4c(cc1c(=O)n3CC2)OCO4`: the Displacement in test [3] and in test [2] was < 10% throughout.

Turning to `COc1cc2c3c(oc(=O)c2cc1OC)CCCC3=O`, the Displacement in test [2] is < 10%.

With `COc1cc2c(c(O)c1OC)c(=O)c1ccccc1n2C`, in test [2], the Displacement stood at 63%.

In test [2], `O=c1cc(-c2ccccc2)oc2c1ccc1ccccc12` came in with a Displacement of 71%.

`O=c1cc(-c2ccccc2)oc2cccc(O)c12`: the Displacement in test [2] is 47%.

Consider `COc1ccc(-c2cc(=O)c3c(O)cc(OC)cc3o2)cc1`, for which the Displacement was < 10% in test [1], < 10% in test [3] and 69% in test [2].

A word on the Ki: it is the equilibrium dissociation constant of an inhibitor or competing ligand from its target. As for `Cc1ccc(-c2cc(=O)c3c(C)c(C)c(C)cc3o2)cc1`, the Ki came to 1.29 µM on Adenosine receptor A1 and 4.48 µM at Adenosine receptor A3.

Take `O=C1c2cc(O)c(O)cc2C2c3ccc(O)c(O)c3OCC12O` (stereo not given): the Displacement was 28% in test [3] and < 10% in test [2].

`COc1ccc2c(=O)c(O)c(-c3ccc(O)c(O)c3)oc2c1` showed a Ki on Adenosine receptor A3 of 1.38 µM.

Regarding `COc1cc(O)c2c(c1)OC(c1ccc(O)cc1)CC2=O` (stereo not given), the Ki on Adenosine receptor A2a was 35.6 µM; at Adenosine receptor A1, 8.18 µM; on Adenosine receptor A3 it was 3.4 µM.

The values above are taken from ChEMBL document CHEMBL1129481, “Interactions of flavonoids and other phytochemicals with adenosine receptors” (J Med Chem, 1996).
